Results published in PMC7451030 (European journal of medicinal chemistry, 2020).

Tests used:
[1] = target: T1, human GLUT1 (Homo sapiens, UniProt P11166); assay: GLUT1 transport assay; format: cell-based; conditions: 100 μM compound
T1 sequence (P11166 1-492): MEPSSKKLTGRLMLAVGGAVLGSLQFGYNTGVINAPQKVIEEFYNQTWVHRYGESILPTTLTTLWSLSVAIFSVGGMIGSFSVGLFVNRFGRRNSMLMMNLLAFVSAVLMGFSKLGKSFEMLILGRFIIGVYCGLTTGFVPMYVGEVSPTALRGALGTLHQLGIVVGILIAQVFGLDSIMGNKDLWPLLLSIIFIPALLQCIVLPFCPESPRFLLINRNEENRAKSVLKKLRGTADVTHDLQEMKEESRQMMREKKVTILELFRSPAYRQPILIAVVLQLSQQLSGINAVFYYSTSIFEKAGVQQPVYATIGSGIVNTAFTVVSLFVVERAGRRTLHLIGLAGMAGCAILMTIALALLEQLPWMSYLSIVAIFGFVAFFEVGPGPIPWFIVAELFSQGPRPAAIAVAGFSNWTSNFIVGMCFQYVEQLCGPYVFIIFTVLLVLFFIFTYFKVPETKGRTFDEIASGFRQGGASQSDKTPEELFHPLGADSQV
In short: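 hxt0 yeast VW4000fgy1 expressing human GLUT1 was grown at 30 °C in SC-uracil with 2% maltose for 2–3 days, then 2% glucose for 1–2 days. Cells were resuspended in PBS pH 7.4 at OD600 ~10 and given 100 µM compound (1% DMSO final). Uptake of 5 mM 14C-glucose ran 10 min, then ice-cold KPi/LiCl quench pH 5.5, filtration and scintillation counting. Activity was taken relative to 1% DMSO and 200 µM phloretin.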

[2] = target: T2, human GLUT4 (Homo sapiens, UniProt P14672); assay: GLUT4 transport assay; format: cell-based; conditions: 100 μM compound
T2 sequence (P14672 1-509): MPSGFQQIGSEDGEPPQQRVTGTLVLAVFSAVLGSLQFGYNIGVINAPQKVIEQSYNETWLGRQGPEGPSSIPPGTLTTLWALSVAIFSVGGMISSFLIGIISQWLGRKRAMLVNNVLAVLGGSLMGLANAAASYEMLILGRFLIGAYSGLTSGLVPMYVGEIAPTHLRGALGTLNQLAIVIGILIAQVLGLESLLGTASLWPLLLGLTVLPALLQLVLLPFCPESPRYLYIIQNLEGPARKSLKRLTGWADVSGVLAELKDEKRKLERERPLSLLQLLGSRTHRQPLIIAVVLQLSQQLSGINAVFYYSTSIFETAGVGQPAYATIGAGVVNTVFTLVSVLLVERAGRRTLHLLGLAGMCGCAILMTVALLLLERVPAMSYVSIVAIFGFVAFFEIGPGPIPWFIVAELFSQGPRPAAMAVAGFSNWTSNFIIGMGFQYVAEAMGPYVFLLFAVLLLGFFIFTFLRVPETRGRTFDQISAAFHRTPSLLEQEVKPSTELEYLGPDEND
In short: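 GLUT4 was expressed in hxt0 yeast VW4000fgy1erg4 grown at 30 °C in SC-uracil with 1% maltose, then 0.2% glucose. Washed cells were assayed in PBS pH 7.4 at OD600 ~10 with 100 µM compound (1% DMSO final) and 5 mM 14C-glucose for 10 min. The reaction was stopped with cold KPi/LiCl pH 5.5, then filtered and counted by scintillation. Values are relative to 1% DMSO and 200 µM phloretin controls.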

[3] = test system: human GLUT5; assay: GLUT5 transport assay; format: cell-based; conditions: 100 μM compound; 10 mM C14-fructose
In short: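 VW4000 hxt0 yeast carrying human GLUT5 was grown for 1 day in YEP with 2% maltose and 100 µg/ml G418, then 1–2 days in 2% fructose with G418, at 30 °C. Cells in PBS pH 7.4 at OD600 ~10 received 100 µM compound (1% DMSO final) and 10 mM 14C-fructose for 10 min. Cold quench pH 5.5 and filtration followed, with scintillation read-out. Controls: 1% DMSO and 100 µM MSNBA.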

[4] = test system: CEM cells; assay: Cell cycle analysis by flow cytometry; format: cell-based, human; conditions: CEM, 10, 25 or 50 μM, 72 h
[5] = test system: normal WBCs; assay: MTT viability assay on non-transformed WBCs; format: cell-based, human; conditions: 187.2 μM vs 1.7 μM
[6] = test system: CEM xenograft tumor; conditions: for xenograft volume of untreated group relative to treated group: SCID mice, CEM xenograft, doxorubicin 20 mg/kg i.p., F18 50 mg/kg i.p., 18 days
[7] = test system: p-mTOR, CDK2, GRP78 and Caspase 3 in F18-treated cells; assay: Western blotting of cell signaling proteins; format: cell-based, human; conditions: 10 μM, 6 h
In short: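 Treated cells were washed in cold PBS and lysed in Laemmli buffer (62.5 mM Tris-HCl pH 6.8, 10% glycerol, 2% SDS) with protease inhibitors, then sonicated and protein quantified. Membranes were blocked 45 min in PBS-Tween-5% milk. Primary antibodies ran 3 h and secondary 1 h, both at room temperature. Controls: untreated and staurosporine.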

[8] = Differential Nuclear Staining; format: cell-based; conditions: human
In short: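 CC50 determined by DNS assay in CCRF-CEM (RPMI) and in non-cancerous HS-27 fibroblasts (DMEM). Both media had 10% FBS and penicillin/streptomycin, at 37 °C and 5% CO2. Cells were seeded at 10,000/well (HS-27 at 3,000/well) and treated at 0.5–100 µM for 48 h, in quadruplicate. Hoechst and PI were added 2 h before imaging. Controls: DMSO, H2O2 and untreated. Ratio = HS-27 CC50 / CEM CC50.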

[9] = test system: GLUT1; conditions: read-out: GLUT1 IC50; commercially available GLUT1 inhibitor; cited from earlier work

Row | SMILES | decrease of relative transport activity of GLUT1, primary screen [1] | decrease of relative transport activity of GLUT4, primary screen [2] | inhibition of GLUT5 transport activity, primary screen [3] | xenograft volume of untreated group relative to treated group [6] | also measured
1 | Cc1cccc2sc(NC(=O)CN3C(=O)S/C(=C/c4ccco4)C3=O)nc12 [Compound F8, 2-(5-(Furan-2-ylmethylene)-2,4-dioxothiazolidin-3-yl)-N-(4-methylbenzo[d]thiazol-2-yl)acetamide] | at least 50% | at least 50% |  |  | 
2 | O=C(CN1C(=O)S/C(=C/c2ccco2)C1=O)Nc1ccc([N+](=O)[O-])cc1 [Compound F14, 2-(5-(Furan-2-ylmethylene)-2,4-dioxothiazolidin-3-yl)-N-(4-nitrophenyl) acetamide] | did not inhibit | did not inhibit | did not inhibit |  | 
3 | O=C(CN1C(=O)S/C(=C/c2ccco2)C1=O)Nc1nc2ccccc2s1 [Compound F18, N-(benzo[d]thiazol-2-yl)-2-(5-(furan-2-ylmethylene)-2,4-dioxothiazolidin-3-yl)acetamide] | at least 50% | at least 50% | neither F18 nor F19 affected the transport activity of GLUT5 | ~2 times | GLUT1 relative activity retained [1]: almost completely; cell cycle effect [4]: arrest of the cell cycle in the sub G0/G1phase; ratio of IC50 WBCs to CEM cell line [5]: 100 times; weight loss or signs of toxicity ([6]; mouse, in vivo, ip, 50 mg/kg): no considerable weight loss or any other noticeable signs of toxicity; caspase 3 [7]: activation; level of CDK2 [7]: decrease; level of endoplasmic stress marker GRP78 [7]: increase; level of phosphorylated mTOR [7]: decrease
4 | O=C(CN1C(=O)S/C(=C/c2ccco2)C1=O)Nc1ccc(Cl)c(Cl)c1 [Compound F19, N-(3,4-dichlorophenyl)-2-(5-(furan-2-ylmethylene)-2,4-dioxothiazolidin-3-yl) acetamide] | at least 50% | at least 50% | neither F18 nor F19 affected the transport activity of GLUT5 |  | selectivity ratio at 48 h [8]: > 12.8
5 | CC(=O)CC(=O)Nc1ccc(Cl)c(C(F)(F)F)c1 [Fasentin] |  |  |  |  | IC50 [9]: 10 µM
6 | COc1cccc2c1C(=O)c1c(O)c3c(c(O)c1C2=O)C[C@@](O)(C(=O)CO)C[C@@H]3O[C@H]1C[C@H](N)[C@H](O)[C@H](C)O1 [doxorubicin, reference compound] |  |  |  | approximately 1.5 times | 
